Source: PubChem (several laboratories)
The list is not random: actives were taken first. Their share in the collection is about 4.6%.
Arbovirus inh – antivirals against arbovirus infection | arbovirus infection cell-based antiviral screen | inhibition, % at 10 µM | 200,000 tested, 0.37% active; in the data active means inhibition above about 30%
p47phox inh – p47phox (human) inhibition. P14598. p47phox/p22phox peptide binding, fluorescence polarization, 2 h. AID 1274. 220,000 tested, 0.53% active. inhibition, % at 24.7 µM;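 active means inhibition above about 30%, limit read from the data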;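 further: 0% = p47phox with labelled peptide and 100% = labelled peptide alone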
Target sequence (P14598 whole entry, looked up): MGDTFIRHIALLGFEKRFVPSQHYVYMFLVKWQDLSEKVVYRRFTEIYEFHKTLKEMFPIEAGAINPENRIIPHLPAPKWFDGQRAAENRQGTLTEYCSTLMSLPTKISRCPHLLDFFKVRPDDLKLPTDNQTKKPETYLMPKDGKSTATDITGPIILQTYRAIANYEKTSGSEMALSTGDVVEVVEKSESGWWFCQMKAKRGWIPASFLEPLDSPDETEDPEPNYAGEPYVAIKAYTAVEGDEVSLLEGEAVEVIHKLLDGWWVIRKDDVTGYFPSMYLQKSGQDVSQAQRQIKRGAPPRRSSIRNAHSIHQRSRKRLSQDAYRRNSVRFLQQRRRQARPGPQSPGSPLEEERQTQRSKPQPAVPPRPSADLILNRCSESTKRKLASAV
Hck Nef HTS – blocks Nef-activated human Hck kinase | P08631 | Recombinant Hck-YEEI plus Nef, Z-Lyte FRET kinase assay | inhibition, % at 20 µM | 220,000 tested, 0.68% active;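 active means Hck-Nef kinase inhibition above about 50%, limit read from the data; inactive means inhibition below that limit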;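 further: 0% = DMSO with Hck plus Nef and 100% = Hck alone without Nef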
RAM inhibit – blocks the yeast RAM network | S. cerevisiae dse1pr::URA3 reporter, 5-FOA growth OD615, 2 d; analog-sensitive cbk1-as2 kinase mutant strain | inhibition, % at 50 µM | 190,000 tested, 1.8% active;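 active means inhibition above a set limit, 3 SD over mean compound inhibition, cut at about 8.4% in these data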;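 further: 0% = DMSO-only wells with no growth and 100% = 10 µM 1-NA-PP1 full growth; inhibition rescues growth on 5-FOA so higher OD means more RAM inhibition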
WT yeast gro inh – growth inhibition of WT yeast, mitochondrial fusion screen. mitochondrial fusion phenotypic screen, WT strain. inhibition, % at 10 µM. 190,000 tested, 2.1% active. AID 1362; in the data active means inhibition above about 58%; tested in S. cerevisiae
Biofilm kill mix – mixture kills Candida albicans biofilm cells; AID 1242; 120,000 tested, 0.02% active; C. albicans biofilm persisters + clotrimazole, fluorescence viability; primary screen in compound mixtures of four per well; inhibition, % at 7.6 µM;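 active means inhibition above 30.3% in the primary screen of four-compound pools, then above 30% when the compound was retested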;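 further: compounds exposed to preformed 24 h biofilms for 48 h; 0% = untreated biofilm control and 100% = clotrimazole plus chlorhexidine kill blank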
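Probe or stimulus – Clotrimazole 50 µg/mL co-treatment · System – C. albicans biofilms · Schedule – 24 h biofilm formation, then 48 h compound exposure, 37 °C · Evaluation – percent inhibition of biofilm viability · Technique – 2-h Alamar Blue fluorescence, 535/590 nm excitation/emission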
Hck-Nef confirm – confirmation of Hck-Nef kinase inhibitors. shares compounds with Hck Nef HTS. Recombinant Hck-YEEI:Nef, Z-Lyte FRET kinase assay. calls only at 10 µM. 1,300 tested, 28% active. AID 463188;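 active means average inhibition of at least 50%, with Z-scores no higher than 3 in both the phospho-tyrosine peptide and fluorescence counterscreens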
Starred values were filed as active, the others as inactive; i = inactive; · = no result shown; + = active, no number.

SMILES	Arbovirus inh	p47phox inh	Hck Nef HTS	RAM inhibit	WT yeast gro inh	Biofilm kill mix	Hck-Nef confirm
COc1ccccc1CNC(=O)c1ccccc1N	9	-3	8	-1	9	·	·
COc1ccc(/C=C/C(=O)Nc2cc(C)nn2-c2nc3ccccc3n2Cc2cccc([N+](=O)[O-])c2)cc1	-12	-53	6	8.9*	-10	15	·
Cc1ccccc1Nc1ncnc2c1cnn2-c1ccccc1	-12	-11	56*	-1	2	·	+
O=C(Nc1ccccc1)c1cccc(=O)o1	·	-21	12	·	·	21	·
COc1ccccc1C1CCN(C(=O)c2cnn(-c3ccccc3)c2C)CC1	·	1	14	·	·	16	·
CCCn1c(C)cc(/C=C(\C#N)C(=O)OCC(=O)Nc2cccc(OC)c2)c1C	-3	-12	1	8.9*	18	13	·
CC(C)C1COC(c2cccn2Cc2ccccc2Cl)=N1 (centres undefined)	9	-9	1	1	65*	30	·
CN(CCC#N)C(=O)CC(Cc1ccccc1)C1CCOC(C)(C)C1 (centres undefined)	·	-11	3	·	·	-1	·
O=C(Nc1cccc(-c2nc3ccccc3s2)c1)c1cccs1	5	-27	2	3	17	11	·
Fc1cccc(/C=N/Nc2ncnc3nc[nH]c23)c1	-4	17	65*	0	10	-1	+
COc1cc(OC)c2c(=O)cc(-c3ccccc3)oc2c1	-12	1	11	0	22	15	·
COCc1cc(C)nc(SCC[N+](C)(C)CC(=O)Nc2cccc(C(F)(F)F)c2)c1C#N	2	-10	29	-1	12	7	·
Brc1ccccc1-c1csnn1	-2	-12	2	1	6	8	·
CCN1CCN(c2ccc(S(=O)(=O)N(CC)CC)cc2[N+](=O)[O-])CC1	-2	-11	-21	3	12	21	·
CCCCC1=CC2=CC(=O)C(C)(OC(=O)CCc3ccccc3)C(=O)C2=CO1 (centres undefined)	·	-40	67*	·	·	7	+
COc1ccc(C2=NN(C(=O)c3ccco3)C(c3cc4ccccc4nc3Cl)C2)cc1 (centres undefined)	·	21	51*	·	·	21	i
CCN(CC)c1ccc(/C=C2/C(=O)c3ccc(C(=O)O)cc3C2=O)cc1	0	-242	55*	9.9*	-3	16	i
COc1cc2c(c(OC)c1O)C(=O)CO2	·	-11	0	·	·	10	·
O=C(CCN1C(=O)c2cccc3cccc(c23)C1=O)Nc1ccon1	-5	-12	19	2	-11	33	·
COc1cc(/C=C2\SC(=S)N(C(Cc3ccccc3)C(=O)O)C2=O)ccc1O (centres undefined)	·	-206	13	·	·	6	·
O=C(NCc1cccnc1)C(=O)NCC(c1ccco1)N1CCN(c2ccccc2F)CC1 (centres undefined)	0	-4	2	1	6	14	·
CCOC(=O)c1cc(-c2ccc(C)cc2)n(CCC(=O)N2CCN(c3ccccn3)CC2)c1C	-16	-11	-8	1	30	6	·
Cc1ccccc1C(=O)Nc1nc2c(C)csc2c(=O)s1	·	-11	78*	·	·	22	i
O=C(Nc1ccccc1)c1ccc(-c2ccc(Br)cc2)o1	-2	-17	-7	3	74*	15	·
O=C(c1ccco1)N1CCN(C(=O)c2ccccc2NS(=O)(=O)c2ccc(F)cc2)CC1	4	-3	-6	0	17	-2	·
SMILES	Arbovirus inh	p47phox inh	Hck Nef HTS	RAM inhibit	WT yeast gro inh	Biofilm kill mix	Hck-Nef confirm
O=C(COc1ccc(Cl)cc1Cl)NCc1ccncc1	1	-7	1	0	4	·	·
COc1ccc2nc3c(cc2c1)c(NC(=O)C1CCCO1)nn3CC(C)C (centres undefined)	-1	-21	59*	-1	2	·	i
COc1ccc(OC)c(NC(=O)C(=O)NNC(=O)C23CC4CC(CC(C4)C2)C3)c1	·	-27	21	·	·	19	·
N#Cc1c(-c2cccs2)nc(SCc2ccc(Cl)cc2)[nH]c1=O	7	-71	69*	6	-8	2	+
c1ccc2c(c1)ncn2CCCOc1ccc2c(c1)CCC2	4	-3	2	2	65*	·	·
O=C(CCS(=O)(=O)c1cccs1)N1CCN(c2ccc(F)cc2)CC1	-4	-4	0	1	-15	·	·
CCC1=[N+](C)c2cccc3cccc(c23)N1C	-6	-4	24	2	59*	23	·
COc1ccc(-c2cnnc(N/N=C/c3ccc(O)cc3)n2)cc1	-4	-62	71*	1	-35	16	i
Cc1ccc(NNC(=O)C(O)(c2cccc(C(F)(F)F)c2)c2cccc(C(F)(F)F)c2)cc1	-26	-11	-3	3	83*	14	·
COc1cccc(=O)c2c(C)n(CC(=O)c3ccccc3)c(C)c12	-3	-2	53*	3	-17	5	i
Cc1ccc2cc(C#N)c(NCCNC(=O)C3CCC3)nc2c1C	-10	·	8	3	1	·	·
Fc1cccc(-c2cc3nc4c(c(N5CCOCC5)n3n2)CCCC4)c1	0	2	-4	-1	-1	·	·
NC(=O)NCCN1CCN(c2ncc(C(F)(F)F)cc2Cl)CC1	12	-29	-70	-1	-16	5	·
Cc1ccc2occ(C3N[C@H](C(=O)O)CS3)c(=O)c2c1 (some centres undefined)	-13	-17	73*	-2	5	·	i
Nc1c(C(=O)NC2CC2)sc2nc3c(c(-c4ccco4)c12)CC/C3=C/c1ccco1	6	8	85*	5	17	15	i
CC1CCC2(CC1)NC(=O)N(CC(=O)Nc1sc3c(c1C(N)=O)CCC3)C2=O (centres undefined)	11	-28	64*	-1	-11	2	+
Cc1ccc(O)c(-n2nc3ccccc3n2)c1	1	-16	20	2	18	24	·
CCC(=O)OC1(C)C(=O)C2=COC(c3ccc(OC)cc3)=CC2=C(Br)C1=O (centres undefined)	·	-10	81*	·	·	7	i
COc1ccc(NS(=O)(=O)c2cccc(C(=O)N/N=C(\C)c3ccc(-n4ccnc4)cc3)c2)cc1	5	-4	59*	0	7	·	i
c1ccc(-c2csc(N3CCCCCC3)n2)cc1	9	-8	1	3	6	·	·
Cc1ccc(Cl)cc1Nc1nc(-c2sc(NC(=O)c3ccccc3)nc2C)cs1	-22	-30	7	9.3*	-8	·	·
CC(Cc1cccs1)NC(=S)Nc1ccc(Cl)c(Cl)c1 (centres undefined)	-3	-6	-1	3	57	8	·
CCCCC(CC)Cn1c2nc3ccccc3nc2c2c(=N)oc(C)nc21 (centres undefined)	-45	-124	57*	2	-12	·	i
